Assay results as given in paper PMC11027041 (RSC Advances, 2024).
Each block holds one compound with its values, some of them ahead of it.

Columns and labels:
HDAC1 = HDAC1 (Homo sapiens, UniProt Q13547); assay: In vitro HDAC enzyme assay; assay type: biochemical; settings: for inhibition at 0.5 µM: read-out: Inhibition% (inhibition rate, IR) against HDAC1, at a concentration of 500 nM
[1] = test system: normal bone marrow cells HS-5; assay: Cell viability assay; assay type: cell-based; settings: 72 h, read-out: Antiproliferative IC50 HS-5
Outline: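 Cells grown in IMDM with 20% FBS, 100 U per mL penicillin and 100 μg per mL streptomycin, then plated in 96-well format. Test compound exposure was 72 h. Alamar blue solution (1 mM, as added) was then applied for a further 5–6 h, and […] was read at 530/590 nm. Data were normalized to vehicle, as means of three independent measurements (standard errors <20%), and IC50 was calculated.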

[2] = test system: melanoma cell line SK-MEL-2; assay: Cell viability assay; assay type: cell-based; settings: Homo sapiens, SK-MEL-2, 72 h, read-out: Antiproliferative IC50 SK-MEL-2
[3] = test system: colon cancer cell line HCT-116; assay: Cell viability assay; assay type: cell-based; settings: Homo sapiens, HCT-116, 72 h, read-out: Antiproliferative IC50 HCT116

Sequence of HDAC1 (Q13547 whole entry): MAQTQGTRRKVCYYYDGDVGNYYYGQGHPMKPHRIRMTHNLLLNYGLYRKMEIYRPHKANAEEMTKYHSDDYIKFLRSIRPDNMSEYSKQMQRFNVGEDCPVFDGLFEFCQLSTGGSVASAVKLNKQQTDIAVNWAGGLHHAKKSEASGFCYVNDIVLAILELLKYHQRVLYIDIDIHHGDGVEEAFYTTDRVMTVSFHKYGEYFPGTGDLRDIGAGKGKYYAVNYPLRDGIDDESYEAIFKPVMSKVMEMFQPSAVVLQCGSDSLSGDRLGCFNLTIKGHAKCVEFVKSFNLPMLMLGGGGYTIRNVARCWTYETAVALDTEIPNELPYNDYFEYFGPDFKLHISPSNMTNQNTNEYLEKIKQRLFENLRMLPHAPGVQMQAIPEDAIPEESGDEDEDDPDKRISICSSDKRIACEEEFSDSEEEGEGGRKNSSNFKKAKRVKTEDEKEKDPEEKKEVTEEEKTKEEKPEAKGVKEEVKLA

Compound: COc1ccc(CN2Cc3[nH]c4ccccc4c3C[C@H]2C(=O)NCCCCCCC(=O)NO)cc1 [Compound 9a, (S)-N-(7-(Hydroxyamino)-7-oxoheptyl)-2-(4-methoxybenzyl)-2,3,4,9-tetrahydro-1H-pyrido[3,4-b]indole-3-carboxamide]
inhibition at 0.5 µM (HDAC1; duplicate): 31.8%

Compound: COc1ccc(CN2[C@H](C)c3[nH]c4ccccc4c3C[C@H]2C(=O)NCCCCCCC(=O)NO)cc1 [Compound 9f, (1R,3S)-N-(7-(Hydroxyamino)-7-oxoheptyl)-2-(4-methoxybenzyl)-1-methyl-2,3,4,9-tetrahydro-1H-pyrido[3,4-b]indole-3-carboxamide]
inhibition at 0.5 µM (HDAC1; duplicate): 40.8%

Compound: O=C(CCCCCCNC(=O)[C@@H]1Cc2c([nH]c3ccccc23)[C@@H](C2CC2)N1)NO [Compound 9i, (1R,3S)-1-Cyclopropyl-N-(7-(hydroxyamino)-7-oxoheptyl)-2,3,4,9-tetrahydro-1H-pyrido[3,4-b]indole-3-carboxamide]
inhibition at 0.5 µM (HDAC1; duplicate): 77.3%

Compound: O=C(CCCCCCNC(=O)[C@@H]1Cc2c([nH]c3ccccc23)[C@@H](c2ccc(Cl)cc2)N1)NO [Compound 9g, (1R,3S)-1-(4-Chlorophenyl)-N-(7-(hydroxyamino)-7-oxoheptyl)-2,3,4,9-tetrahydro-1H-pyrido[3,4-b]indole-3-carboxamide]
inhibition at 0.5 µM (HDAC1; duplicate): 65.4%

Compound: COc1ccc(CN2[C@H](C)c3[nH]c4ccccc4c3C[C@H]2C(=O)NCCCCCC(=O)NO)cc1 [Compound 9e, (1R,3S)-N-(6-(Hydroxyamino)-6-oxohexyl)-2-(4-methoxybenzyl)-1-methyl-2,3,4,9-tetrahydro-1H-pyrido[3,4-b]indole-3-carboxamide]
inhibition at 0.5 µM (HDAC1; duplicate): 58.1%

Compound: COc1ccc([C@H]2N[C@H](C(=O)NCCCCCCC(=O)NO)Cc3c2[nH]c2ccccc32)cc1 [Compound 9c, (1R,3S)-N-(7-(Hydroxyamino)-7-oxoheptyl)-1-(4-methoxyphenyl)-2,3,4,9-tetrahydro-1H-pyrido[3,4-b]indole-3-carboxamide]
inhibition at 0.5 µM (HDAC1; duplicate): 41.3%

Compound: O=C(CCCCCNC(=O)[C@@H]1Cc2c([nH]c3ccccc23)[C@@H](c2ccccc2)N1)NO [Compound 9d, (1R,3S)-N-(6-(Hydroxyamino)-6-oxohexyl)-1-phenyl-2,3,4,9-tetrahydro-1H-pyrido[3,4-b]indole-3-carboxamide]
inhibition at 0.5 µM (HDAC1; duplicate): 39.6%

Compound: COc1ccc([C@H]2N[C@H](C(=O)NCCCCCCC(=O)NO)Cc3c2[nH]c2ccccc32)cc1OC [Compound 9h, (1R,3S)-1-(3,4-Dimethoxyphenyl)-N-(7-(hydroxyamino)-7-oxoheptyl)-2,3,4,9-tetrahydro-1H-pyrido[3,4-b]indole-3-carboxamide]
inhibition at 0.5 µM (HDAC1; duplicate): 46.5%

Compound: COc1ccc([C@H]2N[C@H](C(=O)NCCCCCC(=O)NO)Cc3c2[nH]c2ccccc32)cc1 [Compound 9b, (1R,3S)-N-(6-(Hydroxyamino)-6-oxohexyl)-1-(4-methoxyphenyl)-2,3,4,9-tetrahydro-1H-pyrido[3,4-b]indole-3-carboxamide]
inhibition at 0.5 µM (HDAC1; duplicate): 23.2%

The next lines start with results.

IC50 (HDAC1): 0.0104 ± 0.00065 µM
inhibition at 0.5 µM (HDAC1; duplicate): 98.2%
IC50 [2]: 3.16 ± 0.08 µM
IC50 [3]: 3.2 ± 0.09 µM
Compound: O=C(CCCCCCNC(=O)[C@H]1Cc2c([nH]c3ccccc23)[C@H](C2CC2)N1Cc1ccccc1)NO [Compound 13g, (1S,3R)-2-Benzyl-1-cyclopropyl-N-(7-(hydroxyamino)-7-oxoheptyl)-2,3,4,9-tetrahydro-1H-pyrido[3,4-b]indole-3-carboxamide]
IC50 [1]: > 50 µM

inhibition at 0.5 µM (HDAC1; duplicate): 51.3%
Compound: O=C(CCCCCNC(=O)[C@H]1Cc2c([nH]c3ccccc23)[C@H](c2ccc(Cl)cc2)N1)NO [Compound 13h, (1S,3R)-1-(4-Chlorophenyl)-N-(6-(hydroxyamino)-6-oxohexyl)-2,3,4,9-tetrahydro-1H-pyrido[3,4-b]indole-3-carboxamide]

IC50 [2]: 4.5 ± 0.14 µM
IC50 [3]: 3.87 ± 0.11 µM
Compound: O=C(CCCCCCNC(=O)c1cnc(N(c2ccccc2)c2ccccc2)nc1)NO [ACY-1215, reference compound]

inhibition at 0.5 µM (HDAC1; duplicate): 49.2%
Compound: COc1ccc([C@@H]2N[C@@H](C(=O)NCCCCCC(=O)NO)Cc3c2[nH]c2ccccc32)cc1 [Compound 13b, (1S,3R)-N-(6-(Hydroxyamino)-6-oxohexyl)-1-(4-methoxyphenyl)-2,3,4,9-tetrahydro-1H-pyrido[3,4-b]indole-3-carboxamide]

inhibition at 0.5 µM (HDAC1; duplicate): 66%
IC50 [2]: 7.84 ± 0.26 µM
IC50 [3]: 7.55 ± 0.18 µM
Compound: O=C(CCCCCCNC(=O)[C@H]1Cc2c([nH]c3ccccc23)[C@H](c2ccc(Cl)cc2)N1)NO [Compound 13i, (1S,3R)-1-(4-Chlorophenyl)-N-(7-(hydroxyamino)-7-oxoheptyl)-2,3,4,9-tetrahydro-1H-pyrido[3,4-b]indole-3-carboxamide]
IC50 [1]: > 50 µM

IC50 (HDAC1): 0.0536 ± 0.0025 µM
inhibition at 0.5 µM (HDAC1; duplicate): 84.8%
IC50 [2]: 9.65 ± 0.46 µM
IC50 [3]: 8.34 ± 0.24 µM
Compound: COc1ccc(CN2[C@@H](C(=O)NCCCCCC(=O)NO)Cc3c([nH]c4ccccc34)[C@@H]2C)cc1 [Compound 13e, (1S,3R)-N-(6-(Hydroxyamino)-6-oxohexyl)-2-(4-methoxybenzyl)-1-methyl-2,3,4,9-tetrahydro-1H-pyrido[3,4-b]indole-3-carboxamide]
IC50 [1]: > 50 µM

inhibition at 0.5 µM (HDAC1; duplicate): 44.3%
Compound: COc1ccc(CN2Cc3[nH]c4ccccc4c3C[C@@H]2C(=O)NCCCCCCC(=O)NO)cc1 [Compound 13a, (R)-N-(7-(Hydroxyamino)-7-oxoheptyl)-2-(4-methoxybenzyl)-2,3,4,9-tetrahydro-1H-pyrido[3,4-b]indole-3-carboxamide]

IC50 (HDAC1): 0.0224 ± 0.00084 µM
inhibition at 0.5 µM (HDAC1; duplicate): 91.4%
IC50 [2]: 5.7 ± 0.12 µM
IC50 [3]: 4.22 ± 0.12 µM
Compound: COc1ccc(CN2[C@@H](C(=O)NCCCCCCC(=O)NO)Cc3c([nH]c4ccccc34)[C@@H]2C)cc1 [Compound 13f, (1S,3R)-N-(7-(Hydroxyamino)-7-oxoheptyl)-2-(4-methoxybenzyl)-1-methyl-2,3,4,9-tetrahydro-1H-pyrido[3,4-b]indole-3-carboxamide]
IC50 [1]: > 50 µM

inhibition at 0.5 µM (HDAC1; duplicate): 72.5%
Compound: COc1ccc([C@@H]2N[C@@H](C(=O)NCCCCCCC(=O)NO)Cc3c2[nH]c2ccccc32)cc1OC [Compound 13j, (1S,3R)-1-(3,4-Dimethoxyphenyl)-N-(7-(hydroxyamino)-7-oxoheptyl)-2,3,4,9-tetrahydro-1H-pyrido[3,4-b]indole-3-carboxamide]

IC50 (HDAC1): 0.047 ± 0.00125 µM
Inhibition% (inhibition rate, IR) against HDAC1 (HDAC1; at a concentration of 500 nM, duplicate, 0.5 µM): 81.6%
inhibition at 0.5 µM (HDAC1; duplicate): 66%
Compound: COc1ccc([C@@H]2N[C@@H](C(=O)NCCCCCCC(=O)NO)Cc3c2[nH]c2ccccc32)cc1 [Compound 13c, (1S,3R)-N-(7-(Hydroxyamino)-7-oxoheptyl)-1-(4-methoxyphenyl)-2,3,4,9-tetrahydro-1H-pyrido[3,4-b]indole-3-carboxamide]
